Data from ChEMBL document CHEMBL2380298, “Synthesis and antimicrobial activity of novel amphiphilic aromatic amino alcohols” (2013).
Each block holds one compound with its values, some of them ahead of it.

Assays:
Assay type in all cases: functional
Staphylococcus aureus [1] = assay: Antimicrobial activity against Staphylococcus aureus ATCC 29213 by broth dilution method; settings: for MIC: Staphylococcus aureus, ATCC 29213
Nakaseomyces glabratus = assay: Antimicrobial activity against Candida glabrata ATCC 18804 by broth dilution method
Candida parapsilosis = assay: Antimicrobial activity against Candida parapsilosis ATCC 90030 by broth dilution method; settings: Lodderomyces parapsilosis
[2] = system: Staphylococcus epidermidis; assay: Antimicrobial activity against Staphylococcus epidermidis ATCC 12228 by broth dilution method; settings: for MIC: Staphylococcus epidermidis, ATCC 12228
Candida tropicalis = assay: Antimicrobial activity against Candida tropicalis ATCC 750 by broth dilution method
Escherichia coli [3] = assay: Antimicrobial activity against Escherichia coli ATCC 11229 by broth dilution method; settings: for MIC: Escherichia coli, ATCC 11229
Pseudomonas aeruginosa = assay: Antimicrobial activity against Pseudomonas aeruginosa ATCC 27853 by broth dilution method
Staphylococcus aureus [4] = assay: Antimicrobial activity against methicillin-resistant Staphylococcus aureus clinical isolate 235 by broth dilution method
Staphylococcus aureus [5] = assay: Antimicrobial activity against methicillin-resistant Staphylococcus aureus clinical isolate 218 by broth dilution method
Staphylococcus aureus [6] = assay: Antimicrobial activity against methicillin-resistant Staphylococcus aureus clinical isolate 232 by broth dilution method
Staphylococcus aureus [7] = assay: Bactericidal activity against methicillin-resistant Staphylococcus aureus clinical isolate 255 after 24 hrs; settings: isolate 255, 24 h
Outline: (§1)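 Bactericidal concentration: 0.1 ml from wells at the MIC dilution and the dilutions on either side was streaked onto tryptic soy agar and incubated 24 h. It was taken as the lowest drug concentration giving no growth (100% killing).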

[8] = system: Staphylococcus epidermidis; assay: Bactericidal activity against Staphylococcus epidermidis ATCC 12228 after 24 hrs; settings: ATCC 12228, 24 h
Outline: (§2)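 MBC: after MIC determination, 0.1 ml from the MIC well and from two dilutions either side streaked on tryptic soy agar, incubated 24 h; MBC taken as lowest concentration giving no growth (100% kill).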

Staphylococcus aureus [9] = assay: Bactericidal activity against methicillin-resistant Staphylococcus aureus clinical isolate 257 after 24 hrs; settings: isolate 257, 24 h; outline: as §1
Staphylococcus aureus [10] = assay: Bactericidal activity against methicillin-resistant Staphylococcus aureus clinical isolate 259 after 24 hrs; settings: isolate 259, 24 h; outline: as §1
Staphylococcus aureus [11] = assay: Bactericidal activity against methicillin-resistant Staphylococcus aureus clinical isolate 238 after 24 hrs; settings: isolate 238, 24 h; outline: as §1
Staphylococcus aureus [12] = assay: Bactericidal activity against methicillin-resistant Staphylococcus aureus clinical isolate 212 after 24 hrs; settings: isolate 212, 24 h; outline: as §1
Staphylococcus aureus [13] = assay: Bactericidal activity against methicillin-resistant Staphylococcus aureus clinical isolate 236 after 24 hrs; settings: isolate 236, 24 h; outline: as §1
Staphylococcus aureus [14] = assay: Bactericidal activity against methicillin-resistant Staphylococcus aureus clinical isolate 237 after 24 hrs; settings: isolate 237, 24 h; outline: as §1
Staphylococcus aureus [15] = assay: Antimicrobial activity against methicillin-resistant Staphylococcus aureus clinical isolate 212 by broth dilution method
Staphylococcus aureus [16] = assay: Antimicrobial activity against methicillin-resistant Staphylococcus aureus clinical isolate 260 by broth dilution method
Staphylococcus aureus [17] = assay: Antimicrobial activity against methicillin-resistant Staphylococcus aureus clinical isolate 215 by broth dilution method
Staphylococcus aureus [18] = assay: Antimicrobial activity against methicillin-resistant Staphylococcus aureus clinical isolate 238 by broth dilution method
Staphylococcus aureus [19] = assay: Bactericidal activity against methicillin-resistant Staphylococcus aureus clinical isolate 232 after 24 hrs; settings: isolate 232, 24 h; outline: as §1
Staphylococcus aureus [20] = assay: Antimicrobial activity against methicillin-resistant Staphylococcus aureus clinical isolate 255 by broth dilution method
Staphylococcus aureus [21] = assay: Bactericidal activity against Staphylococcus aureus ATCC 29213 after 24 hrs; settings: ATCC 29213, 24 h; outline: as §1
Staphylococcus aureus [22] = assay: Antimicrobial activity against methicillin-resistant Staphylococcus aureus clinical isolate 259 by broth dilution method
Staphylococcus aureus [23] = assay: Bactericidal activity against methicillin-resistant Staphylococcus aureus clinical isolate 225 after 24 hrs; settings: isolate 225, 24 h; outline: as §1
Staphylococcus aureus [24] = assay: Antimicrobial activity against methicillin-resistant Staphylococcus aureus clinical isolate 205 by broth dilution method
Staphylococcus aureus [25] = assay: Antimicrobial activity against methicillin-resistant Staphylococcus aureus clinical isolate 231 by broth dilution method
Staphylococcus aureus [26] = assay: Antimicrobial activity against methicillin-resistant Staphylococcus aureus clinical isolate 257 by broth dilution method
Staphylococcus aureus [27] = assay: Antimicrobial activity against methicillin-resistant Staphylococcus aureus clinical isolate 207 by broth dilution method
Staphylococcus aureus [28] = assay: Antimicrobial activity against methicillin-resistant Staphylococcus aureus clinical isolate 237 by broth dilution method
Staphylococcus aureus [29] = assay: Bactericidal activity against methicillin-resistant Staphylococcus aureus clinical isolate 218 after 24 hrs; settings: isolate 218, 24 h; outline: as §1
Staphylococcus aureus [30] = assay: Bactericidal activity against methicillin-resistant Staphylococcus aureus clinical isolate 235 after 24 hrs; settings: isolate 235, 24 h; outline: as §1
Staphylococcus aureus [31] = assay: Antimicrobial activity against methicillin-resistant Staphylococcus aureus clinical isolate 178 by broth dilution method
Staphylococcus aureus [32] = assay: Antimicrobial activity against methicillin-resistant Staphylococcus aureus clinical isolate by broth dilution method
Staphylococcus aureus [33] = assay: Antimicrobial activity against methicillin-resistant Staphylococcus aureus clinical isolate 264 by broth dilution method
Staphylococcus aureus [34] = assay: Antimicrobial activity against methicillin-resistant Staphylococcus aureus clinical isolate 227 by broth dilution method
Staphylococcus aureus [35] = assay: Bactericidal activity against methicillin-resistant Staphylococcus aureus clinical isolate 264 after 24 hrs; settings: isolate 264, 24 h; outline: as §1
Staphylococcus aureus [36] = assay: Antimicrobial activity against methicillin-resistant Staphylococcus aureus clinical isolate 176 by broth dilution method
Staphylococcus aureus [37] = assay: Bactericidal activity against methicillin-resistant Staphylococcus aureus clinical isolate 231 after 24 hrs; settings: isolate 231, 24 h; outline: as §1
Candida albicans = assay: Antimicrobial activity against Candida albicans ATCC 22019 by broth dilution method
Staphylococcus aureus [38] = assay: Antimicrobial activity against methicillin-resistant Staphylococcus aureus clinical isolate 225 by broth dilution method
Staphylococcus aureus [39] = assay: Antimicrobial activity against methicillin-resistant Staphylococcus aureus clinical isolate 195 by broth dilution method
Staphylococcus aureus [40] = assay: Antimicrobial activity against methicillin-resistant Staphylococcus aureus clinical isolate 236 by broth dilution method
Staphylococcus aureus [41] = assay: Bactericidal activity against methicillin-resistant Staphylococcus aureus clinical isolate 260 after 24 hrs; settings: isolate 260, 24 h; outline: as §1
Escherichia coli [42] = assay: Bactericidal activity against Escherichia coli ATCC 11229 after 24 hrs; settings: ATCC 11229, 24 h; outline: as §2

- MIC (Staphylococcus aureus [1]): 1020 µg/mL
- MIC (Nakaseomyces glabratus): 512 µg/mL
- MIC (Candida parapsilosis): > 512 µg/mL
- MIC [2]: 512 µg/mL
- MIC (Candida tropicalis): > 512 µg/mL
- MIC (Escherichia coli [3]): 1020 µg/mL
- MIC (Pseudomonas aeruginosa): 512 µg/mL
SMILES: CCCCOc1ccc(CNC(CO)(CO)CO)cc1.Cl
- -logMIC (Staphylococcus aureus [1]): 2.49
- -logMIC [2]: 2.79
- -logMIC (Escherichia coli [3]): 2.49

- MIC (Staphylococcus aureus [1]): 128 µg/mL
- MIC (Nakaseomyces glabratus): 256 µg/mL
- MIC (Candida parapsilosis): > 512 µg/mL
- MIC [2]: 128 µg/mL
- MIC (Candida tropicalis): > 512 µg/mL
- MIC (Escherichia coli [3]): 256 µg/mL
- MIC (Pseudomonas aeruginosa): 512 µg/mL
SMILES: CCCCCCOc1ccc(CNC(CO)(CO)CO)cc1.Cl
- -logMIC (Staphylococcus aureus [1]): 3.45
- -logMIC [2]: 3.43
- -logMIC (Escherichia coli [3]): 3.13

SMILES: CCCCCCCCOc1ccc(CNC(CO)(CO)CO)cc1.Cl
- -logMIC (Staphylococcus aureus [1]): 3.67
- MIC (Staphylococcus aureus [1]): 8 µg/mL
- MIC (Staphylococcus aureus [4]): 16 µg/mL
- MIC (Staphylococcus aureus [5]): 16 µg/mL
- MIC (Staphylococcus aureus [6]): 16 µg/mL
- MBC (Staphylococcus aureus [7]): 8 µg/mL
- MBC [8]: 128 µg/mL
- MBC (Staphylococcus aureus [9]): 8 µg/mL
- MBC (Staphylococcus aureus [10]): 8 µg/mL
- MBC (Staphylococcus aureus [11]): 16 µg/mL
- MBC (Staphylococcus aureus [12]): 128 µg/mL
- MBC (Staphylococcus aureus [13]): 32 µg/mL
- MBC (Staphylococcus aureus [14]): 16 µg/mL
- MIC (Staphylococcus aureus [15]): 32 µg/mL
- MIC (Staphylococcus aureus [16]): 16 µg/mL
- MIC (Nakaseomyces glabratus): 8 µg/mL
- MIC (Staphylococcus aureus [17]): 16 µg/mL
- MIC (Candida parapsilosis): 32 µg/mL
- MIC (Staphylococcus aureus [18]): 16 µg/mL
- MBC (Staphylococcus aureus [19]): 16 µg/mL
- MIC (Staphylococcus aureus [20]): 8 µg/mL
- MBC (Staphylococcus aureus [21]): 32 µg/mL
- MIC (Staphylococcus aureus [22]): 8 µg/mL
- MBC (Staphylococcus aureus [23]): 512 µg/mL
- -logMIC [2]: 4.37
- MIC [2]: 16 µg/mL
- MIC (Staphylococcus aureus [24]): 16 µg/mL
- MIC (Staphylococcus aureus [25]): 16 µg/mL
- MIC (Staphylococcus aureus [26]): 8 µg/mL
- MIC (Staphylococcus aureus [27]): 64 µg/mL
- MIC (Staphylococcus aureus [28]): 16 µg/mL
- MIC (Candida tropicalis): 32 µg/mL
- MBC (Staphylococcus aureus [29]): 128 µg/mL
- MBC (Staphylococcus aureus [30]): 32 µg/mL
- MIC (Staphylococcus aureus [31]): 128 µg/mL
- -logMIC (Staphylococcus aureus [32]): 4.287
- MIC50 (Staphylococcus aureus [32]; Staphylococcus aureus): 16 µg/mL
- MIC90 (Staphylococcus aureus [32]; Staphylococcus aureus): 64 µg/mL
- MIC (Staphylococcus aureus [33]): 8 µg/mL
- MIC (Staphylococcus aureus [34]): 32 µg/mL
- MBC (Staphylococcus aureus [35]): 64 µg/mL
- -logMIC (Escherichia coli [3]): 4.06
- MIC (Escherichia coli [3]): 32 µg/mL
- MIC (Staphylococcus aureus [36]): 32 µg/mL
- MBC (Staphylococcus aureus [37]): 16 µg/mL
- MIC (Candida albicans): 4 µg/mL
- MIC (Staphylococcus aureus [38]): 128 µg/mL
- MIC (Staphylococcus aureus [39]): 32 µg/mL
- MIC (Staphylococcus aureus [40]): 16 µg/mL
- MIC (Pseudomonas aeruginosa): > 256 µg/mL
- MBC (Staphylococcus aureus [41]): 32 µg/mL
- MBC (Escherichia coli [42]): 32 µg/mL
